ChEMBL document CHEMBL4130374, “Discovery of 9H-purins as potential tubulin polymerization inhibitors: Synthesis, biological evaluation and structure-activity relationships” (Eur J Med Chem, 2017)

System: AGS
Assay: Cell cycle arrest in human AGS cells assessed as accumulation at G2/M phase at 1 uM after 24 hrs by propidium iodide staining based flow cytometry (reference value: 9.18%)
Format: functional
Settings: not given
Summary of the method: (§1)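 Cells washed twice in ice-cold PBS, fixed in ice-cold 70% ethanol, treated with 0.1 mg/mL RNase, stained with propidium iodide. Phase distribution determined by flow cytometry.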

Compound | Activity
COc1ccc(N(C)c2nc(Cl)nc3c2ncn3C)cc1 | 25.18%

System: AGS
Assay: Cell cycle arrest in human AGS cells assessed as accumulation at G2/M phase at 2 uM after 24 hrs by propidium iodide staining based flow cytometry (reference value: 9.18%)
Format: functional
Settings: not given
Summary of the method: as §1

Compound | Activity
COc1ccc(N(C)c2nc(Cl)nc3c2ncn3C)cc1 | 63.49%

System: AGS
Assay: Cell cycle arrest in human AGS cells assessed as accumulation at G0/G1 phase at 2 uM after 24 hrs by propidium iodide staining based flow cytometry (reference value: 52.87%)
Format: functional
Settings: not given
Summary of the method: as §1

Compound | Activity
COc1ccc(N(C)c2nc(Cl)nc3c2ncn3C)cc1 | 21.64%

System: AGS
Assay: Induction of apoptosis in human AGS cells assessed as viable cells at 0.5 uM after 24 hrs by Annexin V-FITC/propidium iodide-double staining based flow cytometry (reference value: 69.90%)
Format: functional
Settings: read-out: Activity

Compound | viability at 0.5 µM
COc1ccc(N(C)c2nc(Cl)nc3c2ncn3C)cc1 | 59.2%

System: AGS
Assay: Induction of apoptosis in human AGS cells assessed as late apoptotic cells at 0.5 uM after 24 hrs by Annexin V-FITC/propidium iodide-double staining based flow cytometry (reference value: 16.90%)
Format: functional
Settings: not given

Compound | Activity
COc1ccc(N(C)c2nc(Cl)nc3c2ncn3C)cc1 | 27.6%

System: AGS
Assay: Cell cycle arrest in human AGS cells assessed as accumulation at G0/G1 phase at 50 nM after 24 hrs by propidium iodide staining based flow cytometry (reference value: 52.87%)
Format: functional
Settings: not given
Summary of the method: as §1

Compound | Activity
COc1cc2c(c(OC)c1OC)-c1ccc(OC)c(=O)cc1[C@@H](NC(C)=O)CC2 [COLCHICINE] | 1.2%

System: AGS
Assay: Cell cycle arrest in human AGS cells assessed as accumulation at G0/G1 phase at 0.25 uM after 24 hrs by propidium iodide staining based flow cytometry (reference value: 52.87%)
Format: functional
Settings: not given
Summary of the method: as §1

Compound | Activity
COc1ccc(N(C)c2nc(Cl)nc3c2ncn3C)cc1 | 50.11%

System: not listed separately
Assay: Cytotoxicity against mouse HT22 cells after 48 hrs by MTT assay
Format: cell-based, HT-22
Settings: not given
Summary of the method: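 MTT readout after 48 h exposure; CC50 is the 50% cytotoxic concentration, mean of three repeated experiments.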

Compound | CC50 at 48 h
COc1ccc(N(C)c2ncnc3c2ncn3Cc2cc(OC)c(OC)c(OC)c2)cc1 | 23000 nM
COc1ccc(N(C)c2nc(Cl)nc3c2ncn3C)cc1 | > 100000 nM
COc1cc(Cn2cnc3c(Cl)nc(Cl)nc32)cc(OC)c1 | > 100000 nM
COc1ccc(N(C)c2ncnc3c2ncn3Cc2ccc(OC)c(OC)c2)cc1 | > 100000 nM

System: AGS
Assay: Cell cycle arrest in human AGS cells assessed as accumulation at S phase at 0.25 uM after 24 hrs by propidium iodide staining based flow cytometry (reference value: 37.94%)
Format: functional
Settings: not given
Summary of the method: as §1

Compound | Activity
COc1ccc(N(C)c2nc(Cl)nc3c2ncn3C)cc1 | 39.78%

System: AGS
Assay: Cell cycle arrest in human AGS cells assessed as accumulation at G2/M phase at 0.25 uM after 24 hrs by propidium iodide staining based flow cytometry (reference value: 9.18%)
Format: functional
Settings: not given
Summary of the method: as §1

Compound | Activity
COc1ccc(N(C)c2nc(Cl)nc3c2ncn3C)cc1 | 10.11%

System: Tubulin (Sus scrofa)
Assay: Inhibition of pig brain tubulin polymerization at 10 uM by spectrophotometry relative to control
Settings: not given

Compound | inhibition
COc1ccc(N(C)c2ncnc3c2ncn3Cc2cc(OC)c(OC)c(OC)c2)cc1 | 20%
COc1ccc(N(C)c2nc(Cl)nc3c2ncn3C)cc1 | 41%
COc1cc(Cn2cnc3c(Cl)nc(Cl)nc32)cc(OC)c1 | 13%
COc1ccc(N(C)c2ncnc3c2ncn3Cc2ccc(OC)c(OC)c2)cc1 | 18%

System: AGS
Assay: Induction of apoptosis in human AGS cells assessed as necrotic cells at 0.25 uM after 24 hrs by Annexin V-FITC/propidium iodide-double staining based flow cytometry (reference value: 0.40%)
Format: functional
Settings: not given

Compound | Activity
COc1ccc(N(C)c2nc(Cl)nc3c2ncn3C)cc1 | 2.25%

System: AGS
Assay: Induction of apoptosis in human AGS cells assessed as late apoptotic cells at 0.25 uM after 24 hrs by Annexin V-FITC/propidium iodide-double staining based flow cytometry (reference value: 16.90%)
Format: functional
Settings: not given

Compound | Activity
COc1ccc(N(C)c2nc(Cl)nc3c2ncn3C)cc1 | 23.8%

System: AGS
Assay: Induction of apoptosis in human AGS cells assessed as viable cells at 0.25 uM after 24 hrs by Annexin V-FITC/propidium iodide-double staining based flow cytometry (reference value: 69.90%)
Format: functional
Settings: read-out: Activity

Compound | viability at 0.25 µM
COc1ccc(N(C)c2nc(Cl)nc3c2ncn3C)cc1 | 63.5%

System: SH-SY5Y
Assay: Potency index, ratio of 5-Fu GI50 to test compound GI50 for human SH-SY5Y cells
Format: functional
Settings: not given

Compound | RatioGI50
COc1ccc(N(C)c2ncnc3c2ncn3Cc2cc(OC)c(OC)c(OC)c2)cc1 | 46
COc1ccc(N(C)c2ncnc3c2ncn3Cc2ccc(OC)c(OC)c2)cc1 | 28

System: not listed separately
Assay: Selectivity ratio of GI50 for human AGS cells to GI50 for human SH-SY5Y cells
Format: functional
Settings: not given

Compound | RatioGI50
COc1ccc(N(C)c2ncnc3c2ncn3Cc2cc(OC)c(OC)c(OC)c2)cc1 | >230
COc1ccc(N(C)c2ncnc3c2ncn3Cc2ccc(OC)c(OC)c2)cc1 | >230

System: SH-SY5Y
Assay: Antiproliferative activity against human SH-SY5Y cells after 48 hrs by MTT assay
Format: functional
Settings: not given
Summary of the method: (§2)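 Log-phase cells, harvested by trypsinization, seeded 24 h, then exposed to a range of compound concentrations for 48 h. Culture in RPMI 1640 with 4% FBS, penicillin/streptomycin, 37°C, 5% CO2. DMSO below 1% final; 5-Fu as positive control. Readout is MTT (0.5 mg/mL, 4 h), formazan dissolved in DMSO, absorbance at 570 nm. GI50 = 50% growth inhibition versus untreated cells; means ± SD of at least two independent experiments.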

Compound | GI50
COc1ccc(N(C)c2ncnc3c2ncn3Cc2cc(OC)c(OC)c(OC)c2)cc1 | 260 nM
COc1ccc(N(C)c2nc(Cl)nc3c2ncn3C)cc1 | 3400 nM
COc1cc(Cn2cnc3c(Cl)nc(Cl)nc32)cc(OC)c1 | 1700 nM
COc1cc2c(c(OC)c1OC)-c1ccc(OC)c(=O)cc1[C@@H](NC(C)=O)CC2 [COLCHICINE] | 40 nM
COc1ccc(N(C)c2ncnc3c2ncn3Cc2ccc(OC)c(OC)c2)cc1 | 430 nM

System: AGS
Assay: Antiproliferative activity against human AGS cells after 48 hrs by MTT assay
Format: functional
Settings: not given
Summary of the method: as §2

Compound | GI50
COc1ccc(N(C)c2ncnc3c2ncn3Cc2cc(OC)c(OC)c(OC)c2)cc1 | > 100000 nM
COc1ccc(N(C)c2nc(Cl)nc3c2ncn3C)cc1 | 260 nM
COc1cc(Cn2cnc3c(Cl)nc(Cl)nc32)cc(OC)c1 | 3800 nM
COc1cc2c(c(OC)c1OC)-c1ccc(OC)c(=O)cc1[C@@H](NC(C)=O)CC2 [COLCHICINE] | 40 nM
COc1ccc(N(C)c2ncnc3c2ncn3Cc2ccc(OC)c(OC)c2)cc1 | > 100000 nM

System: AGS
Assay: Cell cycle arrest in human AGS cells assessed as accumulation at S phase at 2 uM after 24 hrs by propidium iodide staining based flow cytometry (reference value: 37.94%)
Format: functional
Settings: not given
Summary of the method: as §1

Compound | Activity
COc1ccc(N(C)c2nc(Cl)nc3c2ncn3C)cc1 | 14.87%

System: not listed separately
Assay: Selectivity index, ratio of GI50 for mouse HT22 cells to GI50 for human SH-SY5Y cells
Format: toxicity
Settings: HT22 cells and SH-SY5Y cells, read-out: RatioGI50

Compound | selectivity ratio
COc1ccc(N(C)c2ncnc3c2ncn3Cc2cc(OC)c(OC)c(OC)c2)cc1 | 88
COc1ccc(N(C)c2nc(Cl)nc3c2ncn3C)cc1 | 23
COc1ccc(N(C)c2ncnc3c2ncn3Cc2ccc(OC)c(OC)c2)cc1 | 230

System: K562
Assay: Antiproliferative activity against human K562 cells after 48 hrs by MTT assay
Format: functional
Settings: K562, 48 h
Summary of the method: as §2

Compound | GI50
COc1ccc(N(C)c2ncnc3c2ncn3Cc2cc(OC)c(OC)c(OC)c2)cc1 | > 100000 nM
COc1ccc(N(C)c2nc(Cl)nc3c2ncn3C)cc1 | 2300 nM
COc1cc(Cn2cnc3c(Cl)nc(Cl)nc32)cc(OC)c1 | 4600 nM
COc1cc2c(c(OC)c1OC)-c1ccc(OC)c(=O)cc1[C@@H](NC(C)=O)CC2 [COLCHICINE] | 20 nM
COc1ccc(N(C)c2ncnc3c2ncn3Cc2ccc(OC)c(OC)c2)cc1 | > 100000 nM

System: AGS
Assay: Induction of apoptosis in human AGS cells after 24 hrs by Annexin V-FITC/propidium iodide-double staining based flow cytometry
Format: functional, cell-based
Settings: not given

Compound | Activity
COc1ccc(N(C)c2nc(Cl)nc3c2ncn3C)cc1 | Dose-dependent effect

System: AGS
Assay: Cell cycle arrest in human AGS cells assessed as accumulation at G2/M phase at 50 nM after 24 hrs by propidium iodide staining based flow cytometry (reference value: 9.18%)
Format: functional
Settings: not given
Summary of the method: as §1

Compound | Activity
COc1cc2c(c(OC)c1OC)-c1ccc(OC)c(=O)cc1[C@@H](NC(C)=O)CC2 [COLCHICINE] | 86.22%

System: AGS
Assay: Cell cycle arrest in human AGS cells assessed as accumulation at G0/G1 phase at 1 uM after 24 hrs by propidium iodide staining based flow cytometry (reference value: 52.87%)
Format: functional
Settings: not given
Summary of the method: as §1

Compound | Activity
COc1ccc(N(C)c2nc(Cl)nc3c2ncn3C)cc1 | 36.62%

System: not listed separately
Assay: Selectivity ratio of GI50 for human K562 cells to GI50 for human SH-SY5Y cells
Format: functional
Settings: not given

Compound | RatioGI50
COc1ccc(N(C)c2ncnc3c2ncn3Cc2cc(OC)c(OC)c(OC)c2)cc1 | >230
COc1ccc(N(C)c2ncnc3c2ncn3Cc2ccc(OC)c(OC)c2)cc1 | >230

System: AGS
Assay: Cell cycle arrest in human AGS cells assessed as accumulation at G2/M phase at 0.5 uM after 24 hrs by propidium iodide staining based flow cytometry (reference value: 9.18%)
Format: functional
Settings: not given
Summary of the method: as §1

Compound | Activity
COc1ccc(N(C)c2nc(Cl)nc3c2ncn3C)cc1 | 12.68%

System: AGS
Assay: Cell cycle arrest in human AGS cells assessed as accumulation at S phase at 1 uM after 24 hrs by propidium iodide staining based flow cytometry (reference value: 37.94%)
Format: functional
Settings: not given
Summary of the method: as §1

Compound | Activity
COc1ccc(N(C)c2nc(Cl)nc3c2ncn3C)cc1 | 38.2%

System: AGS
Assay: Cell cycle arrest in human AGS cells assessed as accumulation at G2/M phase after 24 hrs by propidium iodide staining based flow cytometry
Format: functional
Settings: not given
Summary of the method: as §1

Compound | Activity
COc1ccc(N(C)c2nc(Cl)nc3c2ncn3C)cc1 | Dose-dependent effect

System: not listed separately
Assay: Selectivity index, ratio of GI50 for mouse HT22 cells to GI50 for human AGS cells
Format: toxicity
Settings: HT22 cells and AGS cells, read-out: RatioGI50

Compound | selectivity ratio
COc1ccc(N(C)c2nc(Cl)nc3c2ncn3C)cc1 | 430

System: AGS
Assay: Cell cycle arrest in human AGS cells assessed as accumulation at S phase at 50 nM after 24 hrs by propidium iodide staining based flow cytometry (reference value: 37.94%)
Format: functional
Settings: not given
Summary of the method: as §1

Compound | Activity
COc1cc2c(c(OC)c1OC)-c1ccc(OC)c(=O)cc1[C@@H](NC(C)=O)CC2 [COLCHICINE] | 12.58%

System: AGS
Assay: Induction of apoptosis in human AGS cells assessed as early apoptotic cells at 0.25 uM after 24 hrs by Annexin V-FITC/propidium iodide-double staining based flow cytometry (reference value: 12.80%)
Format: functional
Settings: not given

Compound | Activity
COc1ccc(N(C)c2nc(Cl)nc3c2ncn3C)cc1 | 10.45%

System: AGS
Assay: Cell cycle arrest in human AGS cells assessed as accumulation at G0/G1 phase at 0.5 uM after 24 hrs by propidium iodide staining based flow cytometry (reference value: 52.87%)
Format: functional
Settings: not given
Summary of the method: as §1

Compound | Activity
COc1ccc(N(C)c2nc(Cl)nc3c2ncn3C)cc1 | 47.34%

System: AGS
Assay: Cell cycle arrest in human AGS cells assessed as accumulation at S phase at 0.5 uM after 24 hrs by propidium iodide staining based flow cytometry (reference value: 37.94%)
Format: functional
Settings: not given
Summary of the method: as §1

Compound | Activity
COc1ccc(N(C)c2nc(Cl)nc3c2ncn3C)cc1 | 39.98%

System: AGS
Assay: Induction of apoptosis in human AGS cells assessed as early apoptotic cells at 0.5 uM after 24 hrs by Annexin V-FITC/propidium iodide-double staining based flow cytometry (reference value: 12.80%)
Format: functional
Settings: not given

Compound | Activity
COc1ccc(N(C)c2nc(Cl)nc3c2ncn3C)cc1 | 12.35%

System: AGS
Assay: Induction of apoptosis in human AGS cells assessed as necrotic cells at 0.5 uM after 24 hrs by Annexin V-FITC/propidium iodide-double staining based flow cytometry (reference value: 0.40%)
Format: functional
Settings: not given

Compound | Activity
COc1ccc(N(C)c2nc(Cl)nc3c2ncn3C)cc1 | 0.85%
